# Assay results from publication PMC3277286 (Journal of Medicinal Chemistry, 2012).
# Columns and labels:
# [1] = biological target: T1, human ΔF508-CFTR (Homo sapiens, UniProt P13569, DEL508-508); type: cell-based; conditions: summary in text of corrector and potentiator assays in ΔF508-CFTR FRT cells
# Procedure, shortened: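 FRT cells coexpressing human ΔF508-CFTR and YFP-H148Q/I152L were grown 18–24 h at 37 °C, then rescued 18–24 h at 27 °C. After a PBS wash, they got 20 μM forskolin with test compound (0–50 μM final, eight concentrations) for 10 min. I⁻ influx was recorded over 2 s baseline plus 12 s after iodide addition, rate by exponential regression. Controls were DMSO and genistein. Runs were in triplicate; EC50/Vmax came from a 4-parameter logistic fit.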
# [2] = biological target: T1, human ΔF508-CFTR; test: ΔF508-CFTR corrector activity, fluorescence plate-reader iodide influx assay; type: cell-based; conditions: summary in text of corrector and potentiator assays in ΔF508-CFTR FRT cells
# Procedure, shortened: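 FRT cells stably coexpressing human ΔF508-CFTR and YFP-H148Q/I152L were grown 24 h at 37 °C, then given test compound for 16–20 h at eight concentrations (maximum 25 μM). After a PBS wash, they got 20 μM forskolin plus 50 μM genistein for 20 min. Iodide influx was read as YFP quenching after Cl-to-I replacement (137 mM), fitted exponentially. Runs were in triplicate; EC50/Vmax came from a 4-parameter logistic fit.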
SMILES,Activity class from function studies (potentiator) [1],Activity class from function studies (corrector / dual) [2]
"Cc1cc(C)c2cc(C#N)c(NCCNC(=O)c3cnccn3)nc2c1 [CoPo 22, N-(2-((3-Cyano-5,7-dimethylquinolin-2-yl)amino)ethyl)pyrazine-2-carboxamide]",,corrector-only activity
"COc1ccccc1C(=O)NCCCNc1nc2cc(C)cc(C)c2cc1C#N [CoPo 31, N-(3-(3-Cyano-5,7-dimethylquinolin-2-ylamino)propyl)-2-methoxybenzamide]",potentiator-only activity,

# Other lines, results leading:
Activity class from function studies (potentiator) [1],Activity class from function studies (corrector / dual) [2],SMILES
potentiator-only activity,,"Cc1cc(C)c2cc(C#N)c(NCCNC(=O)c3ccccn3)nc2c1 [CoPo 16, N-(2-((3-Cyano-5,7-dimethylquinolin-2-yl)amino)ethyl)picolinamide]"
potentiator-only activity,,"Cc1cc(C)c2cc(C#N)c(NCCNC(=O)c3ccccc3)nc2c1 [CoPo 19, N-(2-((3-Cyano-5,7-dimethylquinolin-2-yl)amino)ethyl)benzamide]"
potentiator-only activity,,"Cc1cc(C)c2cc(C#N)c(NCCCNC(=O)c3ccccn3)nc2c1 [CoPo 34, N-(3-(3-Cyano-5,7-dimethylquinolin-2-ylamino)propyl)picolinamide]"
